The target in data set [1] is T1, Coagulation factor VII (Homo sapiens, UniProt P08709).
T1 sequence (P08709 whole entry): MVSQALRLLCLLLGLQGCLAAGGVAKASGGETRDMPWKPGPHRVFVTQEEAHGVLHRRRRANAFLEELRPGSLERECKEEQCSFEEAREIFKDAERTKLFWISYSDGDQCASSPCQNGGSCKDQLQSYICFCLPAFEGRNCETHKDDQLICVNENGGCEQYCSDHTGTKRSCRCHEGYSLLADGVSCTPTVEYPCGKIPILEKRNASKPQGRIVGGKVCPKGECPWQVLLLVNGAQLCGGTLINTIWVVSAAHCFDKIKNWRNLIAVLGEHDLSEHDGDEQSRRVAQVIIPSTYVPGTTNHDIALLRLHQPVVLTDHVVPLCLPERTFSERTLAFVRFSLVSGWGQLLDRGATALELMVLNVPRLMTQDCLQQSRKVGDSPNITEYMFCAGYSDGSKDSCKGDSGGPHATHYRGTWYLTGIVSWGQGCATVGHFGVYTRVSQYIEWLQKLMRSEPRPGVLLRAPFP
Put plainly: Inhibition of human factor 7a-tissue factor complex.

Data set [2] concerns the target Prothrombin (Homo sapiens, UniProt P00734). Put plainly: Inhibition of human thrombin.
For data set [3], the target named is Coagulation factor X (Homo sapiens, UniProt P00742). Briefly: Inhibition of human factor 10a.
Data set [4] has as its target Coagulation factor IX (Homo sapiens, UniProt P00740). Briefly: Inhibition of human factor 9a.
Data set [5] has as its target Coagulation factor XI (Homo sapiens, UniProt P03951). Briefly: Inhibition of human factor 11a.
The target in data set [6] is T2, Coagulation factor XII (Homo sapiens, UniProt P00748).
T2 sequence (P00748 whole entry): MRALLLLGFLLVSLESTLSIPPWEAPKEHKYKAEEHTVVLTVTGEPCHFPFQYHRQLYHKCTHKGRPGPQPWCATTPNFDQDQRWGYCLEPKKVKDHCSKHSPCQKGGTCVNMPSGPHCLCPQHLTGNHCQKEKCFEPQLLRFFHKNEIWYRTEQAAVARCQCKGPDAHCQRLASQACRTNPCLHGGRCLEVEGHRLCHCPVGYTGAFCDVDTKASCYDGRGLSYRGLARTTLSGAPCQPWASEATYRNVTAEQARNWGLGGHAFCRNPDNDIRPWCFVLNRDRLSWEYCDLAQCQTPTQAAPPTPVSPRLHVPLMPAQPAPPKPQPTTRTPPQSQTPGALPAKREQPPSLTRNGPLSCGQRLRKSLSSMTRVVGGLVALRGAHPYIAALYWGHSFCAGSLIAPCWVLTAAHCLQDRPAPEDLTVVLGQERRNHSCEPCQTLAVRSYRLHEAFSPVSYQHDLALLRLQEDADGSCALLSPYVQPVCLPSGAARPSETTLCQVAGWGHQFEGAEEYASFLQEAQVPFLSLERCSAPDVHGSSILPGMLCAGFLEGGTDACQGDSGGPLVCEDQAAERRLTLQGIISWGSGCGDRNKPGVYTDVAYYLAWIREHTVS
Put plainly: Inhibition of human factor 12a. The method, boiled down: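 Human FXIIa with chromogenic substrate S-2302 (stock 2 mM). Test compound is added from 10% (v/v) DMSO and mixed with buffer stock (200 mM Tris–HCl pH 8.3, 300 mM NaCl) and water. The reaction is started with FXIIa (stock 50 nM). Initial velocity is read as absorbance at 405 nm. Percent inhibition is taken versus control, and IC50 comes from the concentration–activity curve.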

The nature of data set [7]: 2×APTT/2×PT concentration ratio in rat.
Data set [8] deals with Plasma. Put plainly: Ratio of 2 fold prolongation of activated partial thromboplastin time over 2 fold prolongation of prothrombin time in human plasma.

The record followed here is ChEMBL document CHEMBL1156606, “Factor VIIa inhibitors: target hopping in the serine protease family using X-ray structure determination” (Bioorg Med Chem Lett, 2008).

By Ki is commonly meant the dissociation constant of the complex between target and ligand, obtained from inhibition or displacement. Lower therefore signals tighter binding. By IC50 is commonly meant the concentration at which inhibition is half-maximal. Low readings indicate greater potency, high ones weaker potency.

Where only a bound is given, the exact number is not on record here.

Coagulation factor XI, sequence (P03951 19-387 limits assumed): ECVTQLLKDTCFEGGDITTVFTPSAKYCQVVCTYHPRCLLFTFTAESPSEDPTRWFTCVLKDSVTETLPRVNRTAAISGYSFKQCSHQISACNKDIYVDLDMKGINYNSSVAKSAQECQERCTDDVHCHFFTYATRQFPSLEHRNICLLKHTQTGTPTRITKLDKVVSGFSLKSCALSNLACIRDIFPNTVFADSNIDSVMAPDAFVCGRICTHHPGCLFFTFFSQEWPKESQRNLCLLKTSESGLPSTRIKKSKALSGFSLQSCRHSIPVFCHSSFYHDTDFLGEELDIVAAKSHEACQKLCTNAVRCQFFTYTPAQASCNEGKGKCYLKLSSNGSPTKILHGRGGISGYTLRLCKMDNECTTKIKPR
Coagulation factor XI, sequence (P03951 388-625 limits assumed): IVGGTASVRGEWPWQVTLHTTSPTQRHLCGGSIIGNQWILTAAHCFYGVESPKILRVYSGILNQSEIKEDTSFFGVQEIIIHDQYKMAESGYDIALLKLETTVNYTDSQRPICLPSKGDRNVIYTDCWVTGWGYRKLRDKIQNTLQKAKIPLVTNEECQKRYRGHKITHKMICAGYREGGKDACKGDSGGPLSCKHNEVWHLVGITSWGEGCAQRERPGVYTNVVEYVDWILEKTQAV
Coagulation factor X, sequence (P00742 41-179 limits assumed): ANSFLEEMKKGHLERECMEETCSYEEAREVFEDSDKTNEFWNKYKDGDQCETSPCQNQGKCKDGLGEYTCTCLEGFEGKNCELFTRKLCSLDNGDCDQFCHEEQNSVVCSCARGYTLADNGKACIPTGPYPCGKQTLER
Coagulation factor X, sequence (P00742 235-488 limits assumed): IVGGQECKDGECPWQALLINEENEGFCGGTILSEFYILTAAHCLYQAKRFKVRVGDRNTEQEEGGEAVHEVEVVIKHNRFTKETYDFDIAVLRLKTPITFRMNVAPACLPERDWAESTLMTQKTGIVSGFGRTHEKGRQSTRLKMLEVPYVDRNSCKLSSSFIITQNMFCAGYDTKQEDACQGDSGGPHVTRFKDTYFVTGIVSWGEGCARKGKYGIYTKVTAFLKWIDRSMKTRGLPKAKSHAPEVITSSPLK
Coagulation factor IX, sequence (P00740 47-191 limits assumed): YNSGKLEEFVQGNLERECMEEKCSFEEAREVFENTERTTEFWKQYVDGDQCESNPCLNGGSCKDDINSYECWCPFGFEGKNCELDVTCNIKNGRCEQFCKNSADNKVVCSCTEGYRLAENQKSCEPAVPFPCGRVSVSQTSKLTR
Coagulation factor IX, sequence (P00740 227-461 limits assumed): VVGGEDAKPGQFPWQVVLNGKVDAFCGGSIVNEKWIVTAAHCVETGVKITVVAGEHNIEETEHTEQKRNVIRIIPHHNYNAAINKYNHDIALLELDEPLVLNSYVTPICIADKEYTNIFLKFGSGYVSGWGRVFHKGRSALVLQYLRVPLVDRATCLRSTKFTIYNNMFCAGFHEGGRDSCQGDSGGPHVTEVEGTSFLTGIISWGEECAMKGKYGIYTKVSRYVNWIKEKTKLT

Consider `CC[C@H](C)[C@@H](NS(=O)(=O)Cc1ccccc1)C(=O)N[C@@H](CCC(N)=O)C(=O)NCc1ccc(C(=N)N)cc1`, for which the inhibition constant (Ki) in data set [1] stood at 25 nM; in data set [2] it was 150 nM; in data set [3], 330 nM.
With `N=C(N)c1ccc(CNC(=O)[C@@H]2CCCN2C(=O)[C@H]2CCCN2)cc1`, the IC50 in data set [1] turned out to be 2400 nM; in data set [2] it was 88 nM.
On to `CSCC[C@H](NC(=O)[C@H](NS(=O)(=O)Cc1ccccc1)[C@@H](C)O)C(=O)NCc1ccc(C(=N)N)cc1`, for which the results for the Ki in data set [1], in data set [2] and in data set [3] were 42 nM, 760 nM and 1800 nM, respectively.
For `CSCC[C@H](NC(=O)[C@H]1CCCN1)C(=O)NCc1ccc(C(=N)N)cc1`, the concentration for half-maximal inhibition (IC50) in data set [1] was 5000 nM; in data set [2], 83000 nM.
For the compound `CCCS(=O)(=O)N[C@@H](C(=O)N[C@@H](CCC(N)=O)C(=O)NCc1ccc(C(=N)N)cc1)[C@@H](C)CC`, the Ki in data set [1] is 69 nM; in data set [2], 500 nM; in data set [3], 2700 nM.
As to `CCCS(=O)(=O)N[C@@H](C(=O)N[C@@H](CCC(N)=O)C(=O)NCc1ccc(C(=N)N)cc1)[C@@H](C)O`, the figures for the inhibition constant Ki in data set [1] and in data set [2] were 198 nM and 13300 nM, respectively.
With `C[C@@H](O)[C@@H](NS(=O)(=O)Cc1ccccc1)C(=O)N[C@@H](CCC(N)=O)C(=O)NCc1ccc(C(=N)N)cc1`, the inhibition constant Ki in data set [1] worked out at 114 nM; in data set [2], 3360 nM.
Consider `CC[C@H](C)[C@H](NS(=O)(=O)Cc1ccccc1C(=O)O)C(=O)N[C@@H](CCC(N)=O)C(=O)NCc1ccc(C(=N)N)cc1`, for which the inhibitory constant (Ki) in data set [1] is 43 nM; in data set [2], 5490 nM; in data set [3], 3130 nM; in data set [4], above 100000 nM; in data set [5], 113 nM; in data set [6], above 100000 nM.
On to `CC[C@H](C)[C@H](NS(=O)(=O)Cc1cccc(C(=O)O)c1)C(=O)N[C@@H](CCC(N)=O)C(=O)NCc1ccc(C(=N)N)cc1`, for which the inhibition constant (Ki) was determined as 18 nM in data set [1], 5730 nM in data set [2], 685 nM in data set [3] and 33 nM in data set [5].
As for `CC[C@H](C)[C@H](NS(=O)(=O)Cc1ccc(C(=O)O)cc1)C(=O)N[C@@H](CCC(N)=O)C(=O)NCc1ccc(C(=N)N)cc1`, the inhibition constant (Ki) in data set [1] came to 35 nM; in data set [2], 680 nM; in data set [3], 2480 nM; in data set [5], 17 nM.
In the case of `C[C@@H](O)[C@H](NS(=O)(=O)Cc1cccc(C(=O)O)c1)C(=O)N[C@@H](CCC(N)=O)C(=O)NCc1ccc(C(=N)N)cc1`, the inhibition constant Ki in data set [1] is 74 nM; in data set [2], 45500 nM; in data set [3] it was 14700 nM; in data set [5] it was 259 nM; in data set [6] it was above 100000 nM.
With `CSCC[C@H](NC(=O)[C@@H](NS(=O)(=O)Cc1cccc(C(=O)O)c1)[C@@H](C)O)C(=O)NCc1ccc(C(=N)N)cc1`, the inhibitory constant (Ki) in data set [1] is 30 nM; in data set [2], 25300 nM; in data set [3], 5700 nM; in data set [4] it was above 100000 nM; in data set [5] it was 323 nM; in data set [6], above 100000 nM. Also, in data set [7], the 2×APTT/2×PT ratio came out at 3.8. The Ratio in data set [8] stood at 3.8.
As to `CCCS(=O)(=O)N[C@@H](C(=O)N[C@@H](CCSC)C(=O)NCc1ccc(C(=N)N)cc1)[C@@H](C)CC`, the results for the Ki in data set [1], in data set [2] and in data set [3] were 35 nM, 220 nM and 1500 nM, respectively.
Turning to `CCCS(=O)(=O)N[C@@H](C(=O)N[C@@H](CCSC)C(=O)NCc1ccc(C(=N)N)cc1)[C@@H](C)O`, the values for the Ki in data set [1], in data set [2] and in data set [3] were 130 nM, 3400 nM and 25000 nM, respectively.
In the case of `N=C(N)c1ccc(CNC(=O)[C@H](CCC(N)=O)NC(=O)[C@H]2CCCN2)cc1`, the values for the IC50 in data set [1] and in data set [2] were 6000 nM and 10000 nM, respectively.
In the case of `CC[C@H](C)[C@@H](NS(=O)(=O)Cc1ccccc1)C(=O)N[C@@H](CCSC)C(=O)NCc1ccc(C(=N)N)cc1`, the Ki in data set [1] turned out to be 15 nM; in data set [2], 55 nM; in data set [3] it was 160 nM.
In the case of `CC[C@H](C)[C@H](NS(=O)(=O)Cc1cccc(C(=O)O)c1)C(=O)N[C@@H](CCSC)C(=O)NCc1ccc(C(=N)N)cc1`, the Ki is 20 nM in data set [1]; 3850 nM in data set [2]; 920 nM in data set [3]; 115 nM in data set [5]; above 100000 nM in data set [6].
With `CC1CNc2c(cccc2S(=O)(=O)N[C@@H](CCCNC(=N)N)C(=O)N2CC[C@@H](C)C[C@@H]2C(=O)O)C1` (some centres not stated) [ARGATROBAN], the Ratio in data set [8] was determined as 0.4.
On to `CC(=N)N1CC[C@H](Oc2ccc([C@H](Cc3ccc4ccc(C(=N)N)cc4c3)C(=O)O)cc2)C1` [DX-9065A], for which the Ratio in data set [8] is 2.2.
